Data taken from ChEMBL document CHEMBL1133143, “Calpain inhibitors based on the quiescent affinity label concept: high rates of calpain inactivation with leaving groups derived from N-hydroxy peptide coupling reagents” (Bioorg Med Chem Lett, 2000).
Residues, ends and D or L forms follow the SMILES beside them. *: point of attachment. Cbz = O=C(OCc1ccccc1)*; CH2F = FC*

Tests used:
[1] = molecular target: Cathepsin B (Homo sapiens) (UniProt P07858); experiment: Ratio of second order rate constant of calpain I to that of cathepsinB
[2] = molecular target: Cathepsin B (Homo sapiens) (UniProt P07858); experiment: Second order rate constant for inactivation of human liver cathepsin B was reported
Method in brief: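 Human liver cathepsin B inactivation was run by an analogous progress-curve method (substrate plus inhibitor) under published assay conditions. The second-order rate constant came from progress-curve analysis. Inhibitor was added as quickly as possible before measurement because of limited aqueous stability.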

[3] = molecular target: T1, Calpain-1 catalytic subunit (Homo sapiens) (UniProt P07384); experiment: Second order rate constant for inactivation of recombinant human Calpain 1 was reported
T1 sequence (whole entry): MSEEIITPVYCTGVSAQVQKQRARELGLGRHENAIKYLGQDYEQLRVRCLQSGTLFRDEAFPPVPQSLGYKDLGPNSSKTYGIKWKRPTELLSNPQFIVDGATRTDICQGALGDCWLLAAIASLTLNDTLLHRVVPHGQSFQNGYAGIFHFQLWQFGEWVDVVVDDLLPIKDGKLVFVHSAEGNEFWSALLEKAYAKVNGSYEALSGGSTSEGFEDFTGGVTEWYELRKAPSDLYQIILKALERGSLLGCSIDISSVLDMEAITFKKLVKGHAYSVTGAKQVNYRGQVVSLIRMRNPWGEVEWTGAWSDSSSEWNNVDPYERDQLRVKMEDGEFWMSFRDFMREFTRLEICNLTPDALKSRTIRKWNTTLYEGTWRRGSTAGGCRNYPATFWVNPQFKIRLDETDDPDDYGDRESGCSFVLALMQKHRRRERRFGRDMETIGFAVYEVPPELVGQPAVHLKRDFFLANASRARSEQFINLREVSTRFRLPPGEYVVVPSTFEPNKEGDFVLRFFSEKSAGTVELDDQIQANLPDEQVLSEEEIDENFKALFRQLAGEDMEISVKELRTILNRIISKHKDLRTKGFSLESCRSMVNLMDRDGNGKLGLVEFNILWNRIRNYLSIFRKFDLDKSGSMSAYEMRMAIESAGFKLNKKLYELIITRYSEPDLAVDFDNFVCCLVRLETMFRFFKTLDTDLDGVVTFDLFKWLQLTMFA
Method in brief: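 Started with 5 mM CaCl2 at ambient temperature. Fluorescence (ex 340/em 440 nm) was recorded continuously. kobs came from an exponential fit, and k2 from the kobs-vs-[I] slope with a (1+S/Km) correction.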

[4] = molecular target: Cathepsin B (Homo sapiens) (UniProt P07858); experiment: Percent inhibition of recombinant calpain I after 5 min of incubation with 10 uM compound
Method in brief: (§1)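 Single-concentration test: 10 inhibitor, 5 min incubation, then percent inhibition of recombinant human calpain I activity measured by the fluorogenic Suc-Leu-Tyr-MNA assay (ex 340/em 440 nm) in Ca2+-initiated buffer at ambient temperature.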

[5] = molecular target: T1, Calpain-1 catalytic subunit (Homo sapiens); experiment: Percent inhibition of recombinant Calpain 1 after 5 min of incubation with 10 uM compound; method in brief: as §1

Row | SMILES | Ratio [1] | K obs / 1 [2] [M⁻¹ s⁻¹] | K obs / 1 [3] [M⁻¹ s⁻¹] | inhibition [4] [%] | inhibition [5] [%]
1 | CC(C)CC(NC(=O)OCc1ccccc1)C(=O)NC(Cc1ccccc1)C(=O)CF (stereo not drawn) (Cbz-Leu-Phe-CH2F; configuration not given here) | 454 | 300 | 136000 |  | 
2 | CC(C)CC(NC(=O)OCc1ccccc1)C(=O)NC(Cc1ccccc1)C(=O)COn1nnc2cccnc21 (stereo not given) | 1.7 | 107000 | 184000 |  | 
3 | CC(C)CC(NC(=O)OCc1ccccc1)C(=O)NC(CC(C)C)C(=O)NC(Cc1ccccc1)C(=O)COn1nnc2ccccc21 (stereo not given) |  |  | 524000 | 32 | 
4 | CC(C)CC(NC(=O)OCc1ccccc1)C(=O)NC(Cc1ccccc1)C(=O)Cn1nnc2ccccc21 (stereo not given) |  |  |  |  | 83
5 | CC(C)CC(NC(=O)OCc1ccccc1)C(=O)NC(Cc1ccccc1)C(=O)CON1C(=O)C2C3C=CC(C3)C2C1=O (stereo not given) | 0.14 | 6900 | 1000 |  | 
6 | CC(C)CC(NC(=O)OCc1ccccc1)C(=O)NC(Cc1ccccc1)C(=O)COn1nnc2ccccc21 (stereo in doubt; 1d) | 2.7 | 118000 | 320000 |  | 
7 | CC(C)CC(NC(=O)OCc1ccccc1)C(=O)NC(Cc1ccccc1)C(=O)CON1C(=O)c2ccccc2C1=O (stereo not given) |  |  |  |  | 32
8 | CC(C)CC(NC(=O)OCc1ccccc1)C(=O)NC(Cc1ccccc1)C(=O)CON1C(=O)CCC1=O (stereo not given) |  |  | 5800 |  | 
9 | CCC(NC(=O)C(CC(C)C)NC(=O)OCc1ccccc1)C(=O)COn1nnc2ccccc21 (stereo not given) | 0.14 | 443000 | 63000 |  | 
